Published values of several laboratories.
Target: LIM domain kinase 2 (LIMK2, Homo sapiens, UniProt P53671)

Compound	read-out	mode	technique	tested at	quantity	value
O=C(Nc1cnn(-c2csc(C(=O)NC3COC3)c2)c1)Nc1ccccc1Cl	enzyme activity	inhibitor	–	5 µM	remaining activity	96.8%
COc1cc(Cl)c(C(=O)N[C@@H](CN[C@H]2CC[C@@H](N)CC2)Cc2ccc(C#N)cc2)cc1-c1ccc(CN[C@H](C)c2ccc(C)cc2)o1	enzyme activity	inhibitor	–	1 µM	remaining activity	101%
CC(C)(C)c1nc2c(s1)c1nc(N)ncc1c1ccc(NS(=O)(=O)c3c(F)cccc3F)c(F)c12	enzyme activity	inhibitor	radiometric	1 µM	remaining activity	92%
CN1CC(Oc2cnc(C#N)cc2-c2ccn3nc(NC(=O)C4CC4)cc3c2)C1	enzyme activity	inhibitor	–	1 µM	inhibition	5%
c1cnn2ncc(-c3ccnc(N4CCC45COC5)n3)c2c1	binding	–	–	1 µM	remaining binding	82%
O=C(NCc1ncc(C(F)(F)F)cc1Cl)c1ccc2c(c1)C1(CCS(=O)(=O)CC1)[C@@H](C1CC1)N2S(=O)(=O)c1ccc(F)cc1	cell-free assay	–	competition with immobilised ligand	1 µM	remaining binding	94%
Cc1sc(C(=O)NC2COC2)cc1-n1cc(NC(=O)Nc2c(F)cccc2Cl)cn1	enzyme activity	inhibitor	–	10 µM	remaining activity	113%
CCOc1cc(-c2nncn2C)ccc1Nc1ncc2cc(C)nc(NCC(C)(C)C)c2n1	cell-free assay	–	TR-FRET	1 µM	inhibition	≤ 15%
O=C(N[C@H]1CCCCC/C=C\C2C[C@@]2(C(=O)O)NC(=O)[C@@H]2C[C@@H](Oc3ccncc3)CN2C1=O)OC1CCCC1 (stereo partly drawn)	binding	–	competition with immobilised ligand	1 µM	remaining binding	93%
Cc1ccc(C(=O)Nc2ccc(CN3CCN(C)CC3)c(C(F)(F)F)c2)cc1C#Cc1cnc2cccnn12	enzyme activity	inhibitor	–	23.5 nM	remaining activity	100%
Nc1ncnc2occ(-c3ccc(NC(=O)Nc4cc(C(F)(F)F)ccc4F)cc3)c12	cell-free assay	inhibitor	–	20 µM	remaining signal	8.8%
CC(C)(C)c1nc(-c2cccc(NS(=O)(=O)c3c(F)cccc3F)c2F)c(-c2ccnc(N)n2)s1	enzyme activity	inhibitor	radiometric	1 µM	remaining activity	87%
